Source: article PMC9924099 (Journal of medicinal chemistry, 2021)
Read-outs that look alike come from different tables or passages of the source.

Columns and labels:
[1] = test system: WT p53 MCF-7 cells; experiment: Annexin V staining; type: cell-based, human; conditions: MCF-7, 24 h
In short: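 After 24 h exposure to test compound or DMSO, MCF-7 cells (RPMI 1640, 10% FBS, 1% penicillin/streptomycin, 1% L-glutamine) were scraped, PBS-washed and taken up in Annexin V binding buffer. They were stained with fluorochrome-conjugated Annexin V for 15 min at RT in the dark, then PI staining solution was added. Flow cytometry read-out; % Annexin V-positive cells expressed relative to DMSO.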

[2] = test system: WT p53 MCF-7 cells; experiment: qRT-PCR gene expression; type: cell-based, human; conditions: for expression of MDM2 / expression of canonical p53 targets p21 and NOXA: MCF-7, 6 μM; for expression of canonical p53 targets p21 and NOXA: 4 h; for p53 mRNA level: MCF-7, 4 h
In short: (§1)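 Cells were exposed to 6 μM test compound or DMSO for 4 h. RNA was extracted and reverse-transcribed, and transcripts were quantified by TaqMan qRT-PCR normalised to GAPDH. Values are means with SD from triplicates of repeated experiments.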

[3] = test system: p53^R280K MDA-MB-231 cells; experiment: qRT-PCR gene expression; type: cell-based, human; conditions: for expression of canonical p53 targets p21 and NOXA: MDA-MB-231, 6 μM, 4 h; for p53 mRNA levels: MDA-MB-231, 4 h
In short: as §1

[4] = test system: p53^R273H MDA-MB-468 cells; experiment: qRT-PCR gene expression; type: cell-based, human; conditions: for expression of MDM2 / expression of canonical p53 targets p21 and NOXA: MDA-MB-468, 6 μM; for expression of canonical p53 targets p21 and NOXA: 4 h; for p53 mRNA levels: MDA-MB-468, 4 h
In short: as §1

[5] = test system: caspase 3 and PARP1 in p53^R273H MDA-MB-468 cells; experiment: Western blot of caspase 3 and PARP1; type: cell-based, human; conditions: MDA-MB-468, 24 h
In short: (§2)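 Cells grown in RPMI 1640 with 10% FBS, 1% penicillin/streptomycin and 1% L-glutamine, then given test compound or DMSO control for 24 h. Lysed 30 min on ice in Tris-Cl pH 8.0/NaCl/glycerol/NP-40/EDTA buffer with protease inhibitors, then cleared. 100 μg lysate run on 4-12% SDS-PAGE, transferred to PVDF, probed with anti-PARP and anti-caspase 3 (1:1000 each). ECL detection.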

[6] = test system: p53^R273H MDA-MB-468 cells; experiment: WST-1 cell proliferation assay; type: cell-based, human; conditions: Homo sapiens, read-out: IC50, inhibition of cell proliferation
[7] = test system: caspase 3 and PARP1 in p53^R280K MDA-MB-231 cells; experiment: Western blot of caspase 3 and PARP1; type: cell-based, human; conditions: MDA-MB-231, 24 h
In short: as §2

[8] = molecular target: p53^R280K in MDA-MB-231 cells (Homo sapiens, UniProt P04637, R280K); experiment: Western blot of p53 expression; type: cell-based; conditions: MDA-MB-231, 6 μM or 12 μM, 24 h
In short: (§3)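 Cells were treated 24 h with 6 μM or 12 μM test compound or DMSO and lysed in NP-40/Tris-Cl pH 8.0 buffer with protease inhibitors. Load on 4–12% SDS-PAGE was 20 μg for MDA-MB-231 and MDA-MB-468 or 50 μg for MCF-7. After PVDF transfer, blots were probed with p53 DO-1 antibody, reprobed for GAPDH as loading control and developed by ECL.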

[9] = test system: p53^R280K MDA-MB-231 cells; experiment: Annexin V staining; type: cell-based, human; conditions: MDA-MB-231, 6 μM or 12 μM, 24 h
[10] = molecular target: p53^R273H in MDA-MB-468 cells (Homo sapiens, UniProt P04637, R273H); experiment: Western blot of p53 expression; type: cell-based; conditions: MDA-MB-468, 6 μM or 12 μM, 24 h
In short: as §3

[11] = test system: p53^R280K MDA-MB-231 cells; experiment: WST-1 cell proliferation assay; type: cell-based, human; conditions: for IC50: Homo sapiens, read-out: IC50, inhibition of cell proliferation
[12] = test system: mammary epithelial cells (MCF10A); experiment: Proliferation of normal cells; type: cell-based, human
[13] = test system: p53^R273H MDA-MB-468 cells; experiment: Annexin V staining; type: cell-based, human; conditions: MDA-MB-468, 6 μM or 12 μM; for increase in Annexin V stained cells compared to DMSO: 24 h
[14] = test system: colon cells (CCD841); experiment: Proliferation of normal cells; type: cell-based, human
[15] = molecular target: WT p53 in MCF-7 cells (Homo sapiens, UniProt P04637); experiment: Western blot of p53 expression; type: cell-based; conditions: MCF-7, 6 μM or 12 μM, 24 h
In short: as §3

[16] = test system: caspase 3 and PARP1 in WT p53 MCF-7 cells; experiment: Western blot of caspase 3 and PARP1; type: cell-based, human; conditions: MCF-7 (caspase 3-deficient), 24 h
In short: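 MCF-7 cells were treated with test compound or DMSO for 24 h and lysed on ice for 30 min (20 mM Tris-Cl pH 8.0, 137 mM NaCl, 10% glycerol, 1% NP-40, 2 mM EDTA, protease inhibitors). Lysates were cleared at 18,500 × g. 100 μg lysate was run on 4–12% SDS-PAGE, transferred to PVDF and probed with anti-PARP and anti-caspase 3 (1:1000), HRP secondary and ECL. GAPDH served as loading control.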

[17] = Log P determination; type: physicochemical; conditions: octanol/sodium phosphate buffer (pH 7.4)
[18] = test system: ATM in MDA-MB-468 cells; experiment: Western blot of pATM S1981; type: cell-based, human; conditions: MDA-MB-468, 6 μM, 24 h
In short: (§4)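 Cells were treated 24 h with 6 μM test compound or DMSO and lysed in NP-40 buffer; 250 μg lysate was run on 4–12% SDS-PAGE and transferred to PVDF. Probing used anti-pATM Ser1981 (1:500) with HRP anti-mouse IgG (1:1000) and ECL detection, then reprobing with anti-GAPDH (1:5000). Experiments were done in triplicate.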

[19] = test system: WT p53 MCF-7 cells; experiment: WST-1 cell proliferation assay; type: cell-based, human; conditions: MCF-7, 24 h or 72 h; compared to mutant p53 cells
In short: (§5)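 WST-1 assay. Test compound in DMSO was added to cells at 40,000 cells/ml, giving 1% DMSO final, and plated at 4,000 cells/well in duplicate; medium-only wells served as background. Incubation was 24 h or 72 h at 37 °C, then WST-1 for 2 h and OD450 read. Proliferation is expressed as % of DMSO control; triplicate experiments. MCF-7 grown in RPMI 1640, MDA-MB-436 in DMEM.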

[20] = test system: p53 knockdown MDA-MB-468 cells; experiment: WST-1 proliferation after p53 siRNA knockdown; type: cell-based, human; conditions: p53 siRNA MDA-MB-468 vs NS siRNA cells
In short: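 MDA-MB-468 cells at 50–60% confluence received p53 SMARTpool siRNA or non-specific siRNA (0.430 nmol with Lipofectamine 2000 in Opti-MEM, 5 h), with a second transfection 24 h later. At 72 h after the first transfection, cells were treated with test compound or DMSO. Proliferation was then measured by WST-1 as % of DMSO.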

[21] = test system: p53^R280K MDA-MB-231 cells; experiment: Flow-cytometric cell cycle analysis; type: cell-based, human; conditions: MDA-MB-231, 6 μM, 24 h; DMSO 42.9%
[22] = test system: p53 null MDA-MB-436 cells; experiment: WST-1 cell proliferation assay; type: cell-based, human; conditions: MDA-MB-436, 24 h and 72 h; compared to MDA-MB-231 or MDA-MB-468
In short: as §5

[23] = test system: ATM in MDA-MB-231 cells; experiment: Western blot of pATM S1981; type: cell-based, human; conditions: MDA-MB-231, 6 μM, 24 h
In short: as §4

[24] = test system: ATM in WT p53 MCF-7 cells; experiment: Western blot of pATM S1981; type: cell-based, human; conditions: MCF-7, 6 μM, 24 h
In short: as §4

## [Se]=C=NCCC12CC3CC(CC(C3)C1)C2 [Ad-ISeC 14, 1-Isoselenocyanato-2-(adamantan-1-yl)ethane]
[1]
  increase in Annexin V stained cells compared to DMSO: not in MCF-7 cells
[2]
  expression of MDM2: statistically significant elevation of MDM2
  expression of canonical p53 targets p21 and NOXA: significant increase in the expression levels
  p53 mRNA level: increase in the p53 mRNA level
[3]
  expression of canonical p53 targets p21 and NOXA: significantly enhanced the levels of p21 and NOXA
  p53 mRNA levels: remained unchanged
[4]
  expression of MDM2: statistically significant elevation of MDM2
  expression of canonical p53 targets p21 and NOXA: significantly enhanced the levels of p21 and NOXA
  p53 mRNA levels: remained unchanged
[5]
  levels of uncleaved caspase 3, uncleaved PARP1 and cleaved-PARP1: decrease in the levels of uncleaved caspase 3 and PARP-1 and an increase in the levels of cleaved-PARP1 fragment
[6]; MDA-MB-468, 24 h
  IC50: 6 to 12 µM
[6]; MDA-MB-468, 72 h
  IC50: 6 to 12 µM
[7]
  levels of uncleaved caspase 3, uncleaved PARP1 and cleaved-PARP1: decrease in the levels of uncleaved caspase 3 and PARP-1 and an increase in the levels of cleaved-PARP1 fragment
[8]
  mutant p53 expression (western blot): significant reduction in mutant p53 expression
[9]
  increase in Annexin V stained cells compared to DMSO: enhanced the apoptotic potential
[10]
  mutant p53 expression (western blot): significant reduction in mutant p53 expression
[11]; MDA-MB-231, 24 h
  IC50: 6 to 12 µM
[11]; MDA-MB-231, 72 h
  IC50: 6 to 12 µM
[12]; MCF10A normal cells vs MDA-MB-231 and MDA-MB-468
  IC50 compared with mutant p53 tumor cells (in words): significantly higher
[13]
  level of apoptosis compared to Ad-ITC 5: > 2 fold
  increase in Annexin V stained cells compared to DMSO: enhanced the apoptotic potential
[14]; CCD841 normal cells vs MDA-MB-231 and MDA-MB-468
  IC50 compared with mutant p53 tumor cells (in words): significantly higher
[15]
  WT p53 expression (western blot): marginally elevated
[16]
  levels of uncleaved PARP1 and cleaved-PARP1: did not detect any significant change

## S=C=NCCCC12CC3CC(CC(C3)C1)C2 [Ad-ITC 6, 1-Isothiocyanato-3-(adamantan-1-yl)propane]
[17]
  logP at 18 h: 5.17
[18]
  phosphorylation of ATM at S1981: phosphorylation of ATM at S1981
[1]
  increase in Annexin V stained cells compared to DMSO: did not display any significant increase
[2]
  expression of MDM2: enhanced the expression of MDM2
  expression of canonical p53 targets p21 and NOXA: upregulated expression of p21 and NOXA
  p53 mRNA level: increase in the p53 mRNA level
[3]
  expression of canonical p53 targets p21 and NOXA: enhanced the expression of the canonical p53 targets p21 and NOXA
  p53 mRNA levels: remained unchanged
[4]
  expression of MDM2: enhanced the expression of MDM2
  expression of canonical p53 targets p21 and NOXA: enhanced the expression of the canonical p53 targets p21 and NOXA
  p53 mRNA levels: remained unchanged
[19]
  inhibition of cell proliferation / sensitivity (in words): remarkably less sensitive
[5]
  levels of uncleaved caspase 3, uncleaved PARP1 and cleaved-PARP1: significant decrease in the levels of uncleaved caspase 3 and PARP1
[6]; MDA-MB-468, 24 h
  IC50: 12 to 24 µM
[6]; MDA-MB-468, 72 h
  IC50: 12 to 24 µM
[20]
  sensitivity of cell proliferation (in words): markedly reduced sensitivity
[21]
  cells in G1 phase: 48.2%
[7]
  levels of uncleaved caspase 3, uncleaved PARP1 and cleaved-PARP1: significant decrease in the levels of uncleaved caspase 3 and PARP1
[8]
  mutant p53 expression (western blot): differential decrease in the expression of mutant p53
[22]
  sensitivity of cell proliferation (in words): significantly reduced sensitivity
[9]
  increase in Annexin V stained cells compared to DMSO: 2.0-5.1 fold
[10]
  mutant p53 expression (western blot): differential decrease in the expression of mutant p53
[11]; MDA-MB-231, 24 h
  IC50: 12 to 24 µM
[11]; MDA-MB-231, 72 h
  IC50: 12 to 24 µM
[11]; MDA-MB-231, 24 h or 72 h
  inhibition of cell proliferation (in words): dose-dependent activity
[12]
  IC50 compared with mutant p53 tumor cells (in words): significantly higher
[23]
  phosphorylation of ATM at S1981: phosphorylation of ATM at S1981
[13]
  increase in Annexin V stained cells compared to DMSO: 2.0-5.1 fold
[14]
  IC50 compared with mutant p53 tumor cells (in words): significantly higher
[24]
  pATM-S1981: absent
[15]
  WT p53 expression (western blot): did not decrease WT p53 expression
[16]
  levels of uncleaved PARP1 and cleaved-PARP1: did not detect any significant decrease in the levels of uncleaved PARP1 or accumulation of cleaved-PARP1 fragments
